Hits are enriched below; roughly 2.3% of the tested compounds scored in any of these assays.
Arrestin-AP2 inh: inhibitors of human beta-arrestin and AP2 interaction; FITC-arrestin peptide / GST-AP2 beads, flow cytometry; AP2 beta2 appendage carries R879A mutation; 340,000 compounds, 0.31% hits; AID 504490; inhibition, % at 10 µM;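 active = inhibition above a set limit, near 3 SD of compounds lacking own fluorescence, cut at about 54% in these data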;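 note: plate controls were DMSO wells for no effect and 5 µM unlabelled arrestin peptide for full effect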
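Material – GST-tagged AP2 beta2-adaptin appendage (R879A) on 4 µm glutathione beads · Probe or stimulus – fluorescein-tagged arrestin peptide at 50 nM final · Timing – 12 min plus 1 h, RT · Detection – bead flow cytometry, FITC channel · Read-out basis – inhibition as reduced fluorescein signal on beads, percent · Medium – PBS plus Tween 20 (0.05%) and BSA (0.1%)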
MEKK2mut PB1 HTS: signal of MEK5 binding to mutant human MEKK2 PB1 domain. bead flow cytometry, Alexa488-MEK5 binding to MEKK2 mutant. percent response, % at 10 µM. 290,000 compounds, 0.35% hits; in the data active = percent response above about 24%, passing the limit was not always enough
MEKK3 PB1 HTS: modulators (inhibitors or enhancers) of MEK5 binding to human MEKK3 PB1 domain | bead-based flow cytometry, Alexa488-MEK5 binding to MEKK3; actives lie on both sides; 0 = blocked by unlabeled MEK5, 100 = vehicle | Q99759 | binding response (% of control), % at 10 µM | 290,000 compounds, 1.4% hits | AID 1529;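 active = binding response more than 3 SD above or below the average of its plate-row segment, actives on both sides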;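 note: Alexa488 bead fluorescence after subtracting the streptavidin-only scavenger bead signal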
Target sequence (Q99759 whole entry, looked up, the tested form may be a part): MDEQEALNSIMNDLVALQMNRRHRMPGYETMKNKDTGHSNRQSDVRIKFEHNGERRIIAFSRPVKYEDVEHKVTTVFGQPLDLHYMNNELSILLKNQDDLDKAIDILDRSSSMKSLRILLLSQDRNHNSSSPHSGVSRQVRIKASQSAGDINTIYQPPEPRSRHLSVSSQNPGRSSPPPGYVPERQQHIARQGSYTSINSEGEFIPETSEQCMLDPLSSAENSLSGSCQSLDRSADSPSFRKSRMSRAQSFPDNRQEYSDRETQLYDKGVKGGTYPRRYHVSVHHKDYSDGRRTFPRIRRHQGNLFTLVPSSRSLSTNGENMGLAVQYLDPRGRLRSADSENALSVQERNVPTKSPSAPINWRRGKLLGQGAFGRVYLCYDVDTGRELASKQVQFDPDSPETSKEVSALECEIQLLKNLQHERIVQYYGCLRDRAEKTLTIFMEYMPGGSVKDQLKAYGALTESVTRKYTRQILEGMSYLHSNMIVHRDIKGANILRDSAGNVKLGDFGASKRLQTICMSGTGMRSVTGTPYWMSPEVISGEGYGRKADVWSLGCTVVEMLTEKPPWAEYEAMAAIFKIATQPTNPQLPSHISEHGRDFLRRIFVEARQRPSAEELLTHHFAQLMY
MEKK2wt PB1 HTS: raises or lowers MEK5 binding to wildtype human MEKK2 PB1 domain. Q9Y2U5. bead flow cytometry, Alexa488-MEK5 binding to MEKK2 WT; actives lie on both sides. binding response (% of control), % at 10 µM. 290,000 compounds, 1.1% hits; in the data active = binding response below about 67% or above about 130%
MEKK2wt confirm: raises or lowers MEK5 binding to wildtype human MEKK2, retest; binding response (% of control), % at 10 µM; AID 1892; 5,900 compounds, 2.4% hits; shares compounds with MEKK3 PB1 HTS; bead flow cytometry, Alexa488-MEK5 binding to MEKK2 WT; actives lie on both sides; in the data active = binding response below about 16% or above about 210%; inactive = in between
MEKK2mut confirm: signal of MEK5 binding to mutant human MEKK2, retest | percent response, % at 10 µM | 5,900 compounds, 2% hits | shares compounds with MEKK3 PB1 HTS | bead flow cytometry, Alexa488-MEK5 binding to MEKK2 mutant; in the data active = percent response mostly above about 71%, no sharp cut-off; inactive = mostly below about 38%;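 note: higher means compound restores mutant binding toward wildtype level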
MEKK3 confirm: confirmation of inhibitors of MEK5 binding to human MEKK3; shares compounds with MEKK3 PB1 HTS; bead flow cytometry, Alexa488-MEK5 binding to MEKK3; stronger effect = lower value; binding response (% of control), % at 10 µM; 5,900 compounds, 1.8% hits; AID 1894;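 active = binding response below 72% of control, or above a set upper limit, though filed actives all read lower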;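 note: 100% = DMSO only wells and 0% = binding blocked by excess unlabeled MEK5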
* marks the source's active call; other numbers are inactive results; . = no result given; [ ] = remark or other dose.

SMILES	Arrestin-AP2 inh	MEKK2mut PB1 HTS	MEKK3 PB1 HTS	MEKK2wt PB1 HTS	MEKK2wt confirm	MEKK2mut confirm	MEKK3 confirm
COc1ccc(/C=N/Nc2cc(C)nc3ccc(Br)cc23)cc1	3	73*	106	214*	245*	120*	107
COc1cc([N+](=O)[O-])ccc1NC(=S)NNC(=O)CCC(=O)Nc1ccccc1Cl	1	3	101	105	.	.	.
O=C(Nc1ccccc1)c1cccc(N2CCCC2=O)c1	-6	-16	61*[inhibitor]	77	107	13	110
O=C(CN1C(=O)CSCC1=O)Nc1ccc2c(c1)OCO2	-1	0	136*	103	100	2	104
CC/C(=N\NC(=O)CNC(=O)/C=C/c1ccc(OC)cc1)c1ccccc1	-4	0	99	94	.	.	.
Cn1ncc2c(Nc3ccc4ccccc4c3)ncnc21	-2	-29	14*[inhibitor]	19*[inhibitor]	102	-3	100
Cc1cc(C(=O)NCc2cccs2)c(C)o1	1	4	103	102	.	.	.
N/C(=N\N=C/c1ccc(Br)cc1)N/N=C\c1ccc(Br)cc1	2	102*	110	215*	129	21	105
Cc1cc(C)cc(-c2nnc(SCC(=O)NCc3cccs3)o2)c1	-1	-20	1.0*[inhibitor]	-2.0*[inhibitor]	113	6	102
COc1ccc(C(=O)CSc2nc(-c3ccccn3)nc(C)c2Cl)cc1	15	23	128*	114	107	6	104
CC(=O)Nc1c(C(=O)N2CCCCCC2)cnn1-c1ccccc1	-10	-11	81*[inhibitor]	86	105	-5	102
Cn1c(N)c(C(=O)CSc2nnc(NC3CCCCC3)s2)c(=O)n(C)c1=O	0	.	.	.	.	.	.
COc1ccc(CCN2C(=O)CC(NNc3ccc([N+](=O)[O-])cc3)C2=O)cc1OC (stereo not given)	14	1	101	102	.	.	.
O=C(/C=C/c1ccco1)N(Cc1ccc(F)cc1)C1CCS(=O)(=O)C1 (stereo not given)	-11	-17	59*[inhibitor]	63*[inhibitor]	97	-1	98
Cc1ccc([N+](=O)[O-])cc1N(CC(=O)NC1CCCC1)S(C)(=O)=O	2	-7	73*[inhibitor]	75	103	-2	104
N/C(Cc1ccc([N+](=O)[O-])cc1)=N\OC(=O)Cc1ccccc1	12	-1	53*[inhibitor]	98	101	1	97
Cc1ccc(C(C(=O)NC2CCCC2)N(Cc2ccc(F)cc2)C(=O)c2csnn2)o1 (stereo not given)	16	-16	3.0*[inhibitor]	3.0*[inhibitor]	96	-9	96
COc1cc(/C=C(/NC(=O)c2ccccc2)C(=O)Nc2ccccc2)c([N+](=O)[O-])cc1OC	-1	.	.	.	.	.	.
CCOC(=O)CC1COCCN1C(=O)CCc1nnc(-c2ccsc2)o1 (stereo not given)	3	-10	95	83	.	.	.
O=C(O)c1cccc(NC(=S)N/N=C/c2ccccn2)c1	-6	6	159*	128	107	2	104
CN(C)CCN(C(=O)c1ccc(C(=O)c2ccccc2)cc1)c1nc2cc3c(cc2s1)OCCO3	-2	4	100	123	.	.	.
CCOc1ccccc1NC(=O)Nc1cccc(S(N)(=O)=O)c1	27	7	103	108	.	.	.
O=C(O)c1cccc2c1C(=O)c1cc([N+](=O)[O-])ccc1-2	-3	.	.	.	.	.	.
O=C(NCc1ccc2c(c1)OCO2)C(C(=O)c1ccccc1)n1cc(Cl)ccc1=O (stereo not given)	27	1	132*	106	101	-3	102
Cc1cc(NC(=O)Cc2ccccc2)ccc1NC(=O)c1cccs1	1	-6	102	96	.	.	.
SMILES	Arrestin-AP2 inh	MEKK2mut PB1 HTS	MEKK3 PB1 HTS	MEKK2wt PB1 HTS	MEKK2wt confirm	MEKK2mut confirm	MEKK3 confirm
CC(NC(=O)C(=O)NCCC1=CCCCC1)c1ccccc1 (stereo not given)	12	0	139*	105	98	-2	98
COc1cccc(CN(C)CC(=O)Nc2ccccc2C(C)C)c1	27	-3	95	99	.	.	.
O=CN(Cc1nc2ccccc2[nH]1)c1ccc(C(=O)O)cc1	9	.	.	.	.	.	.
CC(C)(C)OC(=O)N1CCC(c2cc(=O)n3[nH]cc(C(=O)Nc4ccc(F)c(Cl)c4)c3n2)CC1	19	19	129*	97	97	-1	101
CCOC(=O)/C(=N\Nc1ccc(Cl)cc1)c1csc(Nc2ccccc2)n1	2	8	109	135*	134	10	105
CSc1nnc(-c2ccco2)n1-c1ccccc1	-3	12	123*	124	109	5	105
O=C(Nc1ccc(F)cc1)N(Cc1cccs1)Cc1cc2cc3c(cc2[nH]c1=O)OCO3	-6	0	107	97	.	.	.
C[C@@H](C(=O)CC(=O)OC(C)(C)C)[C@@H](O)c1ccccc1	-1	5	102	104	.	.	.
CCN(CC)CCNc1nc2cc(OC)c(OC)cc2c2nc(-c3ccccc3)nn12	6	10	108	143*	111	3	95
COc1ccc(N=C2S/C(=C\c3cccs3)C(=O)N2CC(C)C)cc1	-2	-7	82*[inhibitor]	90	103	-1	107
O=C(NC1CCCCC1)N(CCN1CCOCC1)Cc1cc2cc3c(cc2[nH]c1=O)OCCO3	1	-6	91	91	.	.	.
Cc1cc(-c2ccc(S(=O)(=O)N3CCN(c4cccc(C)c4C)CC3)s2)on1	1	-7	95	92	.	.	.
NC(=O)NC(CC(=O)N1CCc2ccccc2C1)c1ccc(Cl)cc1 (stereo not given)	0	3	102	104	.	.	.
Cc1ccc(C(=O)Nc2ccccc2C(=O)N2CCCCCC2)cc1	10	-2	101	94	.	.	.
C[C@@H](CN1C2=NC[C@H](Cc3ccccc3)N2C[C@H]1Cc1ccc(O)cc1)NC(=O)CCC1CCCCC1	-3	25	109	146*	139	33	110
O=C(O)c1cccc(NC(=S)NC(NC(=O)c2cccc([N+](=O)[O-])c2)C(Cl)(Cl)Cl)c1 (stereo not given)	-7	7	110	104	.	.	.
CCOC(=O)C1CCCN(Cc2cccs2)C1 (stereo not given)	6	-18	1.0*[inhibitor]	-3.0*[inhibitor]	104	6	106
COc1cccc(Nc2nc(NCC3CCCO3)c3ccccc3n2)c1 (stereo not given)	11	20	106	144*	141	31	105
O=C(O)c1cccc(S(=O)(=O)N2CCC(n3nnc4cc(C(F)(F)F)ccc43)CC2)c1	27	-5	103	98	.	.	.
CCOC(=O)c1c(NC(=O)CSc2nc3ccccc3[nH]2)sc2c1CC(C)(C)NC2(C)C	0	.	.	.	.	.	.
COc1ccc(-c2noc(CCC(=O)Nc3ccc4c(c3)OCCO4)n2)cc1	-4	17	115	118	.	.	.
